In ChEMBL document CHEMBL3779805, “Orally bioavailable pyridine and pyrimidine-based Factor XIa inhibitors: Discovery of the methyl N-phenyl carbamate P2 prime group” (Bioorg Med Chem, 2016):

How the values were obtained:
Coagulation factor XI = Coagulation factor XI (Homo sapiens, UniProt P03951)
[1] = Volume of distribution at steady state in beagle dog plasma at 0.19 mg/kg, iv and 0.19 mg/kg, po by LC-MS/MS method; format: ADME, organism-based, Canis lupus familiaris; conditions: read-out: Vdss
Method in brief: (§1)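 Dogs dosed iv and po in N-in-1 (cassette) format. The same vehicle was used for both routes: 70% water, 10% ethanol, 10% dimethylacetamide, 10% polypropylene glycol.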

[2] = Clearance in beagle dog plasma at 0.19 mg/kg, iv and 0.19 mg/kg, po administered in cassette format by LC-MS/MS method; format: ADME, organism-based, Canis lupus familiaris
Method in brief: as §1

[3] = Half life in beagle dog plasma at 0.19 mg/kg, iv and 0.19 mg/kg, po by LC-MS/MS method; format: ADME, organism-based, Canis lupus familiaris
Method in brief: as §1

[4] = Oral bioavailability in beagle dog plasma at 0.19 mg/kg by LC-MS/MS method; format: ADME, organism-based, Canis lupus familiaris
Method in brief: as §1

Plasma = experiment: Anticoagulant activity in human plasma assessed as concentration required for 50% increase in activated partial thromboplastin time by automated coagulation analyzer; format: functional
Method in brief: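 aPTT clotting assay in pooled normal human plasma on an automated coagulation analyzer with commercial reagents. EC1.5x is the inhibitor plasma concentration giving a 50% increase in clotting time over the no-inhibitor control.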

[5] = AUC in beagle dog plasma at 0.19 mg/kg, iv and 0.19 mg/kg, po by LC-MS/MS method; format: ADME, organism-based, Canis lupus familiaris
Method in brief: as §1

[6] = Oral bioavailability in beagle dog plasma at 0.8 mg/kg by LC-MS/MS method; format: ADME, organism-based, Canis lupus familiaris
Method in brief: as §1

[7] = Volume of distribution at steady state in beagle dog plasma at 0.4 mg/kg, iv and 0.8 mg/kg, po by LC-MS/MS method; format: ADME, organism-based, Canis lupus familiaris; conditions: read-out: Vdss
Method in brief: as §1

[8] = Clearance in beagle dog plasma at 0.4 mg/kg, iv and 0.8 mg/kg, po administered in cassette format by LC-MS/MS method; format: ADME, organism-based, Canis lupus familiaris
Method in brief: as §1

[9] = Half life in beagle dog plasma at 0.4 mg/kg, iv and 0.8 mg/kg, po by LC-MS/MS method; format: ADME, organism-based, Canis lupus familiaris
Method in brief: as §1

[10] = AUC in beagle dog plasma at 0.4 mg/kg, iv and 0.8 mg/kg, po by LC-MS/MS method; format: ADME, organism-based, Canis lupus familiaris
Method in brief: as §1

[11] = target: Tissue-type plasminogen activator (Homo sapiens, UniProt P00750); experiment: Inhibition of human TPA assessed as reduction in release of p-nitroaniline after 10 to 120 mins by Michaelis-Menten equation analysis
Method in brief: (§2)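 Purified human enzymes with commercial synthetic peptide substrates. IC50 from 4–11 inhibitor concentrations, run in duplicate at a fixed substrate concentration (standard error <20%). Ki = IC50/(1+S/Km), assuming competitive inhibition.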

Plasma kallikrein = Plasma kallikrein (Homo sapiens, UniProt P03952); experiment: Inhibition of human plasma kallikrein assessed as reduction in release of p-nitroaniline after 10 to 120 mins by Michaelis-Menten equation analysis; format: cell-free
Method in brief: as §2

[12] = Oral bioavailability in beagle dog plasma at 0.2 mg/kg by LC-MS/MS method; format: ADME, organism-based, Canis lupus familiaris
Method in brief: as §1

Canis familiaris [13] = experiment: Oral bioavailability in beagle dog plasma at 1 mg/kg dosed in discrete format by LC-MS/MS method; format: ADME, organism-based, Canis lupus familiaris; conditions: in vivo
Method in brief: (§3)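 Discrete oral dosing in dog at 1 mpk. Oral vehicle: 70% PEG400, 20% TPGS, 10% ethanol.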

[14] = Inhibition of human […] chymotrypsin assessed as reduction in release of p-nitroaniline after 10 to 120 mins by Michaelis-Menten equation analysis
[15] = Volume of distribution at steady state in beagle dog plasma at 0.25 mg/kg, iv and 0.2 mg/kg, po by LC-MS/MS method; format: ADME, organism-based, Canis lupus familiaris; conditions: read-out: Vdss
Method in brief: as §1

[16] = target: Vitamin K-dependent protein C (Homo sapiens, UniProt P04070); experiment: Inhibition of human activated protein C assessed as reduction in release of p-nitroaniline after 10 to 120 mins by Michaelis-Menten equation analysis
Method in brief: as §2

[17] = Half life in beagle dog plasma at 0.25 mg/kg, iv and 0.2 mg/kg, po by LC-MS/MS method; format: ADME, organism-based, Canis lupus familiaris
Method in brief: as §1

[18] = AUC in beagle dog plasma at 0.25 mg/kg, iv and 0.2 mg/kg, po by LC-MS/MS method; format: ADME, organism-based, Canis lupus familiaris
Method in brief: as §1

Coagulation factor X = Coagulation factor X (Homo sapiens, UniProt P00742); experiment: Inhibition of human coagulation factor 10a assessed as reduction in release of p-nitroaniline after 10 to 120 mins by Michaelis-Menten equation analysis
Method in brief: as §2

Canis familiaris [19] = experiment: AUC in beagle dog plasma at 1 mg/kg, po dosed in discrete format by LC-MS/MS method; format: ADME, organism-based, Canis lupus familiaris; conditions: in vivo
Method in brief: as §3

Canis familiaris [20] = experiment: Clearance in beagle dog plasma at 0.25 mg/kg, iv and 0.2 mg/kg, po administered in cassette format by LC-MS/MS method; format: ADME, organism-based, Canis lupus familiaris; conditions: in vivo
Method in brief: as §1

Prothrombin = Prothrombin (Homo sapiens, UniProt P00734); experiment: Inhibition of human coagulation thrombin assessed as reduction in release of p-nitroaniline after 10 to 120 mins by Michaelis-Menten equation analysis
Method in brief: as §2

Plasminogen = Plasminogen (Homo sapiens, UniProt P00747); experiment: Inhibition of human plasmin assessed as reduction in release of p-nitroaniline after 10 to 120 mins by Michaelis-Menten equation analysis
Method in brief: as §2

Coagulation factor VII = target: T1, Coagulation factor VII (Homo sapiens, UniProt P08709); experiment: Inhibition of human coagulation factor 7a assessed as reduction in release of p-nitroaniline after 10 to 120 mins by Michaelis-Menten equation analysis
T1 sequence (P08709 whole entry): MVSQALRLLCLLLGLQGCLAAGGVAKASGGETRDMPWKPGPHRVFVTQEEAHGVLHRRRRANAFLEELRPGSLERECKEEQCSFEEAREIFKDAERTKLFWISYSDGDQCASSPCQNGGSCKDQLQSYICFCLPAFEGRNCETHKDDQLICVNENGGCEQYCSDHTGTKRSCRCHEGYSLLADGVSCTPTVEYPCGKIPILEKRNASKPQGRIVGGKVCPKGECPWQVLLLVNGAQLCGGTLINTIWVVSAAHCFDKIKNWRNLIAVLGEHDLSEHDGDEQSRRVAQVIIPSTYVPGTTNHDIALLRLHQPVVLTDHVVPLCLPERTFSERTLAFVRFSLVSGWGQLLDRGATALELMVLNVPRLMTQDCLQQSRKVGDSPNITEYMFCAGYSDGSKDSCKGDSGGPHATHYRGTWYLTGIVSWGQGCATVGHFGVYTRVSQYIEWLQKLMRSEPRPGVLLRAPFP
Method in brief: as §2

Trypsin = Trypsin (Homo sapiens, UniProt P07477+P07478+P35030); experiment: Inhibition of human coagulation trypsin assessed as reduction in release of p-nitroaniline after 10 to 120 mins by Michaelis-Menten equation analysis; format: protein assay
Method in brief: as §2

[21] = target: Urokinase-type plasminogen activator (Homo sapiens, UniProt P00749); experiment: Inhibition of human urokinase assessed as reduction in release of p-nitroaniline after 10 to 120 mins by Michaelis-Menten equation analysis
Method in brief: as §2

[22] = Clearance in beagle dog plasma at 0.2 mg/kg, iv and 0.29 mg/kg, po administered in cassette format by LC-MS/MS method; format: ADME, organism-based, Canis lupus familiaris
Method in brief: as §1

[23] = Half life in beagle dog plasma at 0.2 mg/kg, iv and 0.29 mg/kg, po by LC-MS/MS method; format: ADME, organism-based, Canis lupus familiaris
Method in brief: as §1

[24] = Oral bioavailability in beagle dog plasma at 0.29 mg/kg by LC-MS/MS method; format: ADME, organism-based, Canis lupus familiaris
Method in brief: as §1

[25] = AUC in beagle dog plasma at 0.2 mg/kg, iv and 0.29 mg/kg, po by LC-MS/MS method; format: ADME, organism-based, Canis lupus familiaris
Method in brief: as §1

[26] = Volume of distribution at steady state in beagle dog plasma at 0.2 mg/kg, iv and 0.29 mg/kg, po by LC-MS/MS method; format: ADME, organism-based, Canis lupus familiaris; conditions: read-out: Vdss
Method in brief: as §1

Coagulation factor IX = Coagulation factor IX (Homo sapiens, UniProt P00740); experiment: Inhibition of human coagulation factor 9a assessed as reduction in release of p-nitroaniline after 10 to 120 mins by Michaelis-Menten equation analysis
Method in brief: as §2

[27] = AUC in beagle dog plasma at 0.28 mg/kg, iv and 0.62 mg/kg, po by LC-MS/MS method; format: ADME, organism-based, Canis lupus familiaris
Method in brief: as §1

[28] = Half life in beagle dog plasma at 0.28 mg/kg, iv and 0.62 mg/kg, po by LC-MS/MS method; format: ADME, organism-based, Canis lupus familiaris
Method in brief: as §1

[29] = Oral bioavailability in beagle dog plasma at 0.62 mg/kg by LC-MS/MS method; format: ADME, organism-based, Canis lupus familiaris
Method in brief: as §1

[30] = Clearance in beagle dog plasma at 0.28 mg/kg, iv and 0.62 mg/kg, po administered in cassette format by LC-MS/MS method; format: ADME, organism-based, Canis lupus familiaris
Method in brief: as §1

[31] = Volume of distribution at steady state in beagle dog plasma at 0.28 mg/kg, iv and 0.62 mg/kg, po by LC-MS/MS method; format: ADME, organism-based, Canis lupus familiaris; conditions: read-out: Vdss
Method in brief: as §1

Sequence of Coagulation factor XI (P03951 19-387 limits assumed): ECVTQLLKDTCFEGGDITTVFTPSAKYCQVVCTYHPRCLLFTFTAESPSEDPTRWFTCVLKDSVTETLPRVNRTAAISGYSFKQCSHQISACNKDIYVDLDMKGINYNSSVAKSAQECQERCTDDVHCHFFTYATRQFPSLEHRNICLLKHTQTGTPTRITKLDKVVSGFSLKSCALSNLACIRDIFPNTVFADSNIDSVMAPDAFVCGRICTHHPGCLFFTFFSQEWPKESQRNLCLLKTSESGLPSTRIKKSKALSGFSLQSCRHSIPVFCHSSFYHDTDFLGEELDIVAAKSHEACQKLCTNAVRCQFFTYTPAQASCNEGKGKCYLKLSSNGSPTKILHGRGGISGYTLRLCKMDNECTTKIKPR
Sequence of Coagulation factor XI (P03951 388-625 limits assumed): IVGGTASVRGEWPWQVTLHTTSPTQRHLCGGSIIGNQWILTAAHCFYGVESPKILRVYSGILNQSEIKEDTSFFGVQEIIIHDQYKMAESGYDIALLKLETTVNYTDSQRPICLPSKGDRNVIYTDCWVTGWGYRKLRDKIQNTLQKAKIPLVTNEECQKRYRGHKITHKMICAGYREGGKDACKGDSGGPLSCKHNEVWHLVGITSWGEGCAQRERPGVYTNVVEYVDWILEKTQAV
Sequence of Tissue-type plasminogen activator (P00750 whole entry): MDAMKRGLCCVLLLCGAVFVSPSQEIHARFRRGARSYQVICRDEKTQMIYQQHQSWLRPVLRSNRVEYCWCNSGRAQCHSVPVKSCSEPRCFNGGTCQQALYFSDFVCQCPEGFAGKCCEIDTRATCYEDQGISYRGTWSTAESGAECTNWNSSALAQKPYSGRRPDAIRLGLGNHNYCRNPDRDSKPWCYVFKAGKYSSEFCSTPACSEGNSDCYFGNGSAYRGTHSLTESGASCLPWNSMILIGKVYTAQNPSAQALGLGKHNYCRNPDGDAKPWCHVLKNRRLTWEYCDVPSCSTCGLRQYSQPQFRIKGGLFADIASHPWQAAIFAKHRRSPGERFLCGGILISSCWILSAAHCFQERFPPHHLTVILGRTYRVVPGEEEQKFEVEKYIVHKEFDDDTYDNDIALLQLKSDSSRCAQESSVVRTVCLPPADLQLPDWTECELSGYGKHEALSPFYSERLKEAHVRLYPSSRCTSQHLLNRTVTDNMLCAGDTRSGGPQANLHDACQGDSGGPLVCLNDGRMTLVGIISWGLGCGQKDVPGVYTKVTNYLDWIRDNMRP
Sequence of Coagulation factor X (P00742 41-179 limits assumed): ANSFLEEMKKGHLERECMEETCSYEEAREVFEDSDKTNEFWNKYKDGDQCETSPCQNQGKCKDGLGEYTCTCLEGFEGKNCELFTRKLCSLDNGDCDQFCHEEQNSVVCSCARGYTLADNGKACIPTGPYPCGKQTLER
Sequence of Coagulation factor X (P00742 235-488 limits assumed): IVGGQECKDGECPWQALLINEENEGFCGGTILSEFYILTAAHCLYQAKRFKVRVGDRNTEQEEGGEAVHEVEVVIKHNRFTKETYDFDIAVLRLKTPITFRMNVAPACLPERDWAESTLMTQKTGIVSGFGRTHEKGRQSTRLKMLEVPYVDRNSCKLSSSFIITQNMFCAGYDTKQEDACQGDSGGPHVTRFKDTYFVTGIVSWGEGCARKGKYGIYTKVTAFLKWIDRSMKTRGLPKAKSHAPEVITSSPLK
Sequence of Vitamin K-dependent protein C (P04070 43-197 limits assumed): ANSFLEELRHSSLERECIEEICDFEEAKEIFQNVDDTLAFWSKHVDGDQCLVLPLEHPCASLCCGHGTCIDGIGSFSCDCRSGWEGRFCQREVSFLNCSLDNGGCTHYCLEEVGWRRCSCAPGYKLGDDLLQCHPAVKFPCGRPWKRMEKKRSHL
Sequence of Vitamin K-dependent protein C (P04070 212-461 limits assumed): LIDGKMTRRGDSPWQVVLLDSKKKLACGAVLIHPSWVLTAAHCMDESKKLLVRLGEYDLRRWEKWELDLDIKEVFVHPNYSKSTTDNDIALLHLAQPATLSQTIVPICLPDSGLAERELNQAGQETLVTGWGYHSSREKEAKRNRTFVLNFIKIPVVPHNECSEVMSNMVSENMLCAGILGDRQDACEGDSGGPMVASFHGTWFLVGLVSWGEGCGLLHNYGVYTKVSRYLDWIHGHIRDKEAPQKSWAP
Sequence of Plasma kallikrein (P03952 20-390 limits assumed): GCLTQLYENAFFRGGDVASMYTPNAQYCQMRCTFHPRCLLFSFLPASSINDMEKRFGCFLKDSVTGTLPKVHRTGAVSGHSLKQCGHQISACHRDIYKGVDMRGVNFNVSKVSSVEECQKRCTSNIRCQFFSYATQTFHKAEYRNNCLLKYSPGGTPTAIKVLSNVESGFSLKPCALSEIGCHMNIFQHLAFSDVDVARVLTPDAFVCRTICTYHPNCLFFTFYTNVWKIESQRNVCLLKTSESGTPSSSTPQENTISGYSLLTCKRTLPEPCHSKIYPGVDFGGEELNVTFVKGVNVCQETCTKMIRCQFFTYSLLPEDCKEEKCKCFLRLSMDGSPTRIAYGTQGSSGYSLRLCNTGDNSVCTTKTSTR
Sequence of Plasma kallikrein (P03952 391-638 limits assumed): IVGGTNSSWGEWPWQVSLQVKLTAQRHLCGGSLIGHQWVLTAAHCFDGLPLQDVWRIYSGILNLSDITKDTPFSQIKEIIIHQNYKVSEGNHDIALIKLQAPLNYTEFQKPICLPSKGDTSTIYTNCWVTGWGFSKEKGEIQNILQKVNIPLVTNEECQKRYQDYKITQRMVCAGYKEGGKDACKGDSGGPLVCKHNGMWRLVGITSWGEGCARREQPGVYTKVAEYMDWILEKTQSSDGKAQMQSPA
Sequence of Plasminogen (P00747 97-580 limits assumed): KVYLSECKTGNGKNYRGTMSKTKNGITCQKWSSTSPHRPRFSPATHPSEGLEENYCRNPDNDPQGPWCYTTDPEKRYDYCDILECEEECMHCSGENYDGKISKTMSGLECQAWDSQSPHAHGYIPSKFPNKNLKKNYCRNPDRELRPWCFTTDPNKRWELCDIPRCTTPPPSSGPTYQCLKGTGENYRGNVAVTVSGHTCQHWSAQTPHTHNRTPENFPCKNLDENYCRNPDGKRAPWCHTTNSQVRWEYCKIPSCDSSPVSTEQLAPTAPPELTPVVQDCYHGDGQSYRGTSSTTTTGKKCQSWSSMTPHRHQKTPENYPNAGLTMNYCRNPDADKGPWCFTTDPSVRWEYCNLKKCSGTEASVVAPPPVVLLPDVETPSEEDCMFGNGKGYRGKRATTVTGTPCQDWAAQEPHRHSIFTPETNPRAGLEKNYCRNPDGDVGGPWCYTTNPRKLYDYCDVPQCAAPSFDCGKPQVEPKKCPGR
Sequence of Plasminogen (P00747 581-810 limits assumed): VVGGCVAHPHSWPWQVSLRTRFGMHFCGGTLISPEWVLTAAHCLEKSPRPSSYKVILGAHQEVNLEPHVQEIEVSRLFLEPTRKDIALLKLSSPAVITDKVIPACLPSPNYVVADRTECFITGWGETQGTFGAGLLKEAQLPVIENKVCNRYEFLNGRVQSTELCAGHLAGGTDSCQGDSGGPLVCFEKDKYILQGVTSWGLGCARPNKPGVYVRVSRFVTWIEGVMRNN
Sequence of Coagulation factor IX (P00740 47-191 limits assumed): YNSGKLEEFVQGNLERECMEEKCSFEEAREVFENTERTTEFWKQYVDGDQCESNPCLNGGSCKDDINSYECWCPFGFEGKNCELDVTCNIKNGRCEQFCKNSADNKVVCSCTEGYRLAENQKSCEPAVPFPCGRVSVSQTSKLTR
Sequence of Coagulation factor IX (P00740 227-461 limits assumed): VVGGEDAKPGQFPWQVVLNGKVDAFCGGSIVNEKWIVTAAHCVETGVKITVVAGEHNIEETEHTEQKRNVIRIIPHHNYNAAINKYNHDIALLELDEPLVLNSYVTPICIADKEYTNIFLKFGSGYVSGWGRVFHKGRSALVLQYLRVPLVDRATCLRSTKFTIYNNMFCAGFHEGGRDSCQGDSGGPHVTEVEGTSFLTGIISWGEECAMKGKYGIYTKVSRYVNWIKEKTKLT

Compound | Ki (Coagulation factor XI) [µM] | EC1.5 (Plasma) [µM] | Ki [11] [µM] | Ki (Plasma kallikrein) [µM] | Ki [14] [µM] | Ki [16] [µM] | Ki (Coagulation factor X) [µM] | Ki (Prothrombin) [µM] | Ki (Plasminogen) [µM] | Ki (Coagulation factor VII) [µM] | Ki (Trypsin) [µM] | Ki [21] [µM] | also measured
COC(=O)Nc1ccc(-c2cc([C@H](Cc3ccccc3)NC(=O)/C=C/c3cc(Cl)ccc3-n3cnnn3)ccn2)cc1 | 0.011 | 26 |  |  |  |  |  |  |  |  |  |  | Vd [1]: 1.6 L/kg; clearance [2]: 5.6 mL/min/kg; half-life [3]: 3.7 h; bioavailability [4]: 34%; AUC [5]: 0.28 µM·h
COC(=O)Nc1ccc(-c2cc([C@H](Cc3ccccc3)NC(=O)[C@H]3CC[C@H](CN)CC3)[nH]c(=O)c2)cc1 | 0.0024 | 0.4 |  |  |  |  |  |  |  |  |  |  | bioavailability [6]: < 1%; Vd [7]: 0.8 L/kg; clearance [8]: 0.283 mL/min/kg; half-life [9]: 1.1 h; AUC [10]: 0.01 µM·h
COC(=O)Nc1ccc(-c2ccnc([C@H](Cc3ccccc3)NC(=O)/C=C/c3cc(Cl)ccc3-n3cnnn3)c2)cc1 | 0.023 | >40 | 10.5 | 1.85 | 29.5 | > 30.2 | 1.13 | > 13.3 | 12.5 | > 13.4 | > 6.218 | > 29.7 | bioavailability [12]: 34%; F (Canis familiaris [13]): 53%; Vd [15]: 3.9 L/kg; half-life [17]: 8 h; AUC [18]: 0.267 µM·h; AUC (Canis familiaris [19]): 1.878 µM·h; clearance (Canis familiaris [20]): 6.1 mL/min/kg
COC(=O)Nc1ccc(-c2cc([C@H](Cc3ccccc3)NC(=O)[C@H]3CC[C@H](CN)CC3)ncn2)cc1 | 0.0091 | 1.2 |  |  |  |  |  |  |  |  |  |  | clearance [22]: 0.45 mL/min/kg; half-life [23]: 3.2 h; bioavailability [24]: 66%; AUC [25]: 0.195 µM·h; Vd [26]: 5.4 L/kg
COC(=O)Nc1ccc(-c2ccnc([C@H](Cc3ccccc3)NC(=O)[C@H]3CC[C@H](CN)CC3)c2)cc1 | 0.0063 | 2.6 | > 21.9 | 0.042 | > 20.8 | > 30.2 | > 9 | > 12.6 | > 22.1 | > 12.2 | 0.101 | > 14.1 | Ki (Coagulation factor IX): > 34.9 µM; AUC [27]: 0.194 µM·h; half-life [28]: 2.7 h; bioavailability [29]: 63%; clearance [30]: 0.9 mL/min/kg; Vd [31]: 10 L/kg
